ChEMBL document CHEMBL3822425, “Isatin Derived Spirocyclic Analogues with α-Methylene-γ-butyrolactone as Anticancer Agents: A Structure-Activity Relationship Study” (J Med Chem, 2016)
Activity calls are given as the source filed them. No cut-off for these calls is given here.

Key:
HeLa [1] = experiment: Potency index, ratio of parthenolide IC50 to compound IC50 for cell growth inhibition of human HeLa cells; type: functional
SW480 [2] = experiment: Potency index, ratio of ibrutinib IC50 to compound IC50 for cell growth inhibition of human SW480 cells; type: functional
A2780 [3] = experiment: Cytotoxicity against human A2780 cells assessed as cell growth inhibition after 3 days by presto blue dye based plate reader method; type: functional; settings: A2780, 72 h
Outline: (§1)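 Cells in DMEM high glucose/10% FBS (A2780 in RPMI/10% FBS), 4,000 per well, overnight, then 40 to 0.039 µM or vehicle, 24, 48, 72 h at 37°C, 5% CO2; PrestoBlue 15 min, fluorescence 560ex/590em; growth as 100×[(T−Tz)/(C−Tz)] per NCI algorithm.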

SW480 [4] = experiment: Cytotoxicity against human SW480 cells assessed as cell growth inhibition after 3 days by presto blue dye based plate reader method; type: functional; settings: SW480, 72 h
A2780 [5] = experiment: Potency index, ratio of parthenolide EC50 to compound EC50 for cell growth inhibition of human A2780 cells; type: functional
SW480 [6] = experiment: Potency index, ratio of parthenolide IC50 to compound IC50 for cell growth inhibition of human SW480 cells; type: functional
MIA PaCa-2 [7] = experiment: Potency index, ratio of parthenolide IC50 to compound IC50 for cell growth inhibition of human MIAPaCa2 cells; type: functional
[8] = Cytotoxicity against human MIAPaCa2 cells assessed as cell growth inhibition after 3 days by presto blue dye based plate reader method; type: functional; settings: MIA PaCa-2, 72 h; outline: as §1
MIA PaCa-2 [9] = experiment: Potency index, ratio of ibrutinib IC50 to compound IC50 for cell growth inhibition of human MIAPaCa2 cells; type: functional
A2780 [10] = experiment: Potency index, ratio of ibrutinib EC50 to compound EC50 for cell growth inhibition of human A2780 cells; type: functional
HeLa [11] = experiment: Potency index, ratio of ibrutinib IC50 to compound IC50 for cell growth inhibition of human HeLa cells; type: functional
HeLa [12] = experiment: Cytotoxicity against human HeLa cells expressing GFP assessed as cell growth inhibition after 3 days by presto blue dye based plate reader method; type: functional; settings: 72 h; outline: as §1
A2780 [13] = experiment: Anticancer activity against human A2780 cells xenografted in nude C57B6 mouse orthotopic model of ovarian cancer assessed as tumor growth inhibition administered ip 5 days a week for 4 weeks; type: functional
Outline: (§2)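 Nude mice injected with 2 million A2780 ovarian cancer cells; treatment began day 3 (7 groups). Arms: vehicle, 1, 2.5 or 5 mg/kg given 5 days/week to day 30; cisplatin 2 or 4 mg/kg on days 5, 9, 14, 21; or 2.5 mg/kg plus 2 mg/kg cisplatin. Day 30: mice sacrificed, tumors removed and weighed.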

[14] = biological target: T1, Inhibitor of nuclear factor kappa-B kinase subunit beta (Homo sapiens) (UniProt O14920); experiment: Inhibition of IKKbeta in human MIAPaCa2 cells assessed as reduction in IkappaBalpha phosphorylation at 10 to 20 uM by Western blot analysis; type: cell-based; settings: MIA PaCa-2
T1 sequence (whole entry): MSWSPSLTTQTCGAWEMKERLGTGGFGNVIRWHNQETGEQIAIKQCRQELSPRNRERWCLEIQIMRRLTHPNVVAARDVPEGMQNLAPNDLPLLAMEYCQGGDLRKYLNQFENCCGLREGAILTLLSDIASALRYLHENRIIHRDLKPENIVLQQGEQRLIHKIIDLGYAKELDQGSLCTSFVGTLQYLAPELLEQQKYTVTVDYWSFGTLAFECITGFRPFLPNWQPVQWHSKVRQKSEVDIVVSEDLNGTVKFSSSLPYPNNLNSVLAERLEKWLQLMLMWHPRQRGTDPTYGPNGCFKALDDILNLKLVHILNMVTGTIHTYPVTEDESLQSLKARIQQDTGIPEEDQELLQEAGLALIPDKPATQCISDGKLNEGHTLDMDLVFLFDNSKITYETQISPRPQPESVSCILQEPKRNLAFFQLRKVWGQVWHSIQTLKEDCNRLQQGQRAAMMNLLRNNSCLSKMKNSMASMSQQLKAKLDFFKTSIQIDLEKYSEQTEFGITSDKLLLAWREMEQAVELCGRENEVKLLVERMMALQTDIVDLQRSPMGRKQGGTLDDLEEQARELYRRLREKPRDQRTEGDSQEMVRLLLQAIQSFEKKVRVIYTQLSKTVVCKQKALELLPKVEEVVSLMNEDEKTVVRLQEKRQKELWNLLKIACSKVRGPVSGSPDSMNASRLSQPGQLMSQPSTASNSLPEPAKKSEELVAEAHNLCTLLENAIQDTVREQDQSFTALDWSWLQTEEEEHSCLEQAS

[15] = biological target: T1, Inhibitor of nuclear factor kappa-B kinase subunit beta (Homo sapiens); experiment: Inhibition of IKKbeta in human MDA-MB-231 cells assessed as reduction in IkappaBalpha phosphorylation by Western blot analysis; type: cell-based
Outline: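 MDA-MB-231 cytoplasmic fractions: swelling 30 min on ice in HEPES/KCl/EDTA/DTT buffer with inhibitors, 1.25% NP-40, centrifuged; lysates on 4-20% gels, PVDF, anti-phospho-IκBα and anti-IκBα, tubulin or GAPDH loading control, ECL detection.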

A549 [16] = experiment: Inhibition of TNFalpha-induced IKKbeta-mediated NF-kappaB activity in human A549 cells at 10 uM after 2 hrs followed by TNFalpha addition for 3 hrs by ONE-Glo Luciferase reporter based luminescence assay; type: cell-based
Mus musculus [17] = experiment: Downregulation of NF-kappaB p65 in human A2780 cells xenografted in nude C57B6 mouse in presence of cisplatin by […]; type: functional, organism-based
Mus musculus [18] = experiment: Downregulation of Mcl-1 in human A2780 cells xenografted in nude C57B6 mouse by immunohistochemistry method; type: functional, organism-based
Outline: (§3)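 A2780 tumors from the day-30 nude-mouse study: H&E staining to locate tumor areas, cores punched into a tissue microarray, sections stained with rabbit anti-p65 or anti-Mcl-1 via polymer detection, scored 0-3 by percentage of positive cells (3 = ≥67% positive).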

MDA-MB-231 [19] = experiment: Cytotoxicity against human MDA-MB-231 cells assessed as cell growth inhibition after 3 days by presto blue dye based plate reader method; type: functional; outline: as §1
A2780 [20] = experiment: Potentiation of cisplatin-induced growth inhibition of human A2780 cells assessed as combination index at 1 to 10 uM after 3 days; type: functional
Outline: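 Combination index values derived from median effect plots and dose-effect curves of combined treatments.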

[21] = Inhibition of TNFalpha-induced IKKbeta-mediated NF-kappaB activity in human A549 cells after 2 hrs followed by TNFalpha addition for 3 hrs by ONE-Glo Luciferase reporter based luminescence assay; type: cell-based
Outline: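 A549 NF-κB luciferase cells (hygromycin B-maintained), 50,000 per well overnight; compound 2 h, then 20 ng/mL TNFα 3 h; alamarBlue 3 h as seeding/viability control; ONE-Glo added, 10 min room temperature, luminescence at 1000 ms.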

SK-OV-3 [22] = experiment: Induction of apoptosis in human SKOV3 cells assessed as caspase 3/7 activation after 24 hrs in presence of cisplatin by Caspase Glo-3/7 luminescence assay; type: functional, cell-based
Outline: (§4)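 SKOV3 at 3,000 cells per well, overnight; compound 24 h; alamarBlue 3 h with fluorescence 560ex/590em as viability read; Caspase-Glo 3/7 reagent, shaken 30 s, 1 h room temperature, luminescence at 1000 ms integration.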

Mus musculus [23] = experiment: Toxicity in nude C57B6 mouse orthotopic model of ovarian cancer xenografted with human A2780 cells assessed overt toxicity at 1 to 5 mg/kg administered ip 5 days a week for 4 weeks; type: organism-based; settings: in vivo
MDA-MB-231 [24] = experiment: Cytotoxicity against human MDA-MB-231 cells assessed as cell growth inhibition at 0.039 to 40 uM by presto blue dye based plate reader method; type: functional; settings: TDE = time-dependent effect
A2780 [25] = experiment: Anticancer activity against human A2780 cells xenografted in nude C57B6 mouse orthotopic model of ovarian cancer assessed as tumor growth inhibition at 2.5 mg/kg administered ip 5 days a week for 4 weeks in presence of 2 mg/kg of cisplatin; type: functional; outline: as §2
A2780 [26] = experiment: Anticancer activity against human A2780 cells xenografted in nude C57B6 mouse orthotopic model of ovarian cancer assessed as tumor growth inhibition at 5 mg/kg administered ip 5 days a week for 4 weeks; type: functional; settings: read-out: TGI; outline: as §2
SK-OV-3 [27] = experiment: Induction of apoptosis in human SKOV3 cells assessed as caspase 3/7 activation after 24 hrs in absence of cisplatin by Caspase Glo-3/7 luminescence assay; type: functional, cell-based; outline: as §4
HeLa [28] = experiment: Induction of apoptosis in human HeLa cells assessed as PARP cleavage after 24 to 48 hrs by Western blot analysis; type: functional, cell-based
Outline: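 Cells collected with media and trypsinized pellet combined, lysed in RIPA buffer (pH 8.0), 4-20% SDS-PAGE, Western blot with anti-PARP to detect cleavage; HeLa timepoint 48 h.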

A2780 [29] = experiment: Anticancer activity against human A2780 cells xenografted in nude C57B6 mouse orthotopic model of ovarian cancer assessed as tumor growth inhibition at 2.5 mg/kg administered ip 5 days a week for 4 weeks; type: functional; settings: read-out: TGI; outline: as §2
Mus musculus [30] = experiment: Downregulation of NF-kappaB p65 in human A2780 cells xenografted in nude C57B6 mouse by immunohistochemistry method; type: functional, organism-based; outline: as §3
A549 [31] = experiment: Inhibition of TNFalpha-induced IKKbeta-mediated NF-kappaB activity in human A549 cells at 10 uM after 2 hrs followed by TNFalpha addition for 7 hrs by ONE-Glo Luciferase reporter based luminescence assay; type: cell-based
Outline: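 A549 luciferase cells grown 5 passages without TNFα then 2 passages with or without 5 ng/mL TNFα; 50,000 per well overnight; 10 µM compound 2 h; then 20 ng/mL TNFα 7 h; PrestoBlue 10 min (560ex/590em) viability; ONE-Glo 10 min, luminescence 1000 ms.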

HeLa [32] = experiment: Anticlonogenic activity against human HeLa cells assessed as inhibition of colony formation after 2 to 7 days by crystal violet staining; type: functional, cell-based
Outline: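 HeLa cells seeded at 500-1000 per well, grown 24 h, drug-treated 48 h at 37°C (DMSO control), then fresh medium for 7 days; methanol fixed 15 min, 0.1% crystal violet 30 min at room temperature, colonies over 50 cells counted.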

serum albumin = serum albumin (Homo sapiens, UniProt P02768); experiment: Binding affinity to human serum albumin assessed as half life by HPLC analysis; type: ADME
Sequence of serum albumin (P02768 whole entry): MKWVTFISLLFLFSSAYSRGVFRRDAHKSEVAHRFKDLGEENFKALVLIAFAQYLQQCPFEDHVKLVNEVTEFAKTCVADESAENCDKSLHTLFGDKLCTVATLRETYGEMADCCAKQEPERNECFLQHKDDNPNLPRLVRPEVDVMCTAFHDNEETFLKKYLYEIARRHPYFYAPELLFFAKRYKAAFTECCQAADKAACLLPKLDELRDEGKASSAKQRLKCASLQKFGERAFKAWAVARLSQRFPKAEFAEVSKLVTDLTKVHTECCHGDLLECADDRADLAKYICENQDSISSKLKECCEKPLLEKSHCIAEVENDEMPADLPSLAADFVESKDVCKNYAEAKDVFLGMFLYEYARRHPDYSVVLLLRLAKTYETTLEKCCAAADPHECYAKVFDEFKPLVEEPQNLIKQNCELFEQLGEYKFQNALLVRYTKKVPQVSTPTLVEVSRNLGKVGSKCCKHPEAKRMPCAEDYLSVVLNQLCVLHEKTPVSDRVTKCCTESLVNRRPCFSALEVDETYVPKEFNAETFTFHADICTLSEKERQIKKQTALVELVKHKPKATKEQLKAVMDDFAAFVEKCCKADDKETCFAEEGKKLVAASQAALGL

Mus musculus [33] = experiment: Downregulation of Mcl-1 in human A2780 cells xenografted in nude C57B6 mouse in presence of cisplatin by […]; type: functional, organism-based

C=C1CC2(OC1=O)C(=O)Nc1c(C)ccc(C)c12 (configuration not stated)
Ratio IC50 (HeLa [1]): 2 | Ratio IC50 (SW480 [2]): 5 | EC50 (A2780 [3]): 1000 nM | IC50 (SW480 [4]): 1200 nM | Ratio EC50 (A2780 [5]): 13 | Ratio IC50 (SW480 [6]): 2 | Ratio IC50 (MIA PaCa-2 [7]): 2 | IC50 [8]: 900 nM | Ratio IC50 (MIA PaCa-2 [9]): 5 | Ratio EC50 (A2780 [10]): 20 | Ratio IC50 (HeLa [11]): 5 | IC50 (HeLa [12]): 3200 nM

C=C1CC2(OC1=O)C(=O)Nc1ccccc12 (configuration not stated)
TGI (A2780 [13]): 10% | inhibition (A2780 [13]): Dose-dependent effect | EC50 (A2780 [3]): 2300 nM | inhibition [14]: Active | inhibition [15]: Active | inhibition (A549 [16]): > 70% | Ratio EC50 (A2780 [5]): 4 | Activity (Mus musculus [17]): Active | Activity (Mus musculus [18]): Active | growth inhibition (GI) (MDA-MB-231 [19]): Dose-dependent effect | CI (A2780 [20]): <1 | IC50 [21]: 4000 nM | Activity (SK-OV-3 [22]): Active | Activity (Mus musculus [23]): Non-toxic | growth inhibition (GI) (MDA-MB-231 [24]): tde | TGI (A2780 [25]): 65% | inhibition in vivo at 5 mg/kg (A2780 [26]): 40% | Activity (SK-OV-3 [27]): Active | Activity (HeLa [28]): Active | inhibition in vivo at 2.5 mg/kg (A2780 [29]): 21% | Activity (Mus musculus [30]): Active | inhibition (A549 [31]): 75% | inhibition (HeLa [32]): Dose-dependent effect | half-life (serum albumin): 4.83 h | Activity (Mus musculus [33]): Active
